Test results from PMC11071470 (bioRxiv, 2024).

What was measured:
[1] = target: A3Bctd (Homo sapiens, UniProt Q9UH17); test: Intact protein mass spectrometry; type: binding
In short: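 Covalent test compound incubated with A3Bctd for 1 h and 3 h at varying molar equivalents of compound over protein, then analysed by intact protein mass spectrometry. Degree of covalent adduction was quantified from the intensity of the adduct mass species.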

[2] = target: T1, UDG (Escherichia coli, UniProt P12295); conditions: cited from earlier work
T1 sequence (P12295 1-229): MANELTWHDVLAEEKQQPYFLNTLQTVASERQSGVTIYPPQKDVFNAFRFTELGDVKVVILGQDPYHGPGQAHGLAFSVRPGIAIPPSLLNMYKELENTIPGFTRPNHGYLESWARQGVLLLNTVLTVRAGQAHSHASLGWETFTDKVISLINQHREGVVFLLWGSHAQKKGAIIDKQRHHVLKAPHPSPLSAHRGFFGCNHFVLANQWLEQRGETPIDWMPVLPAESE

Chain of A3Bctd (Q9UH17 193-382): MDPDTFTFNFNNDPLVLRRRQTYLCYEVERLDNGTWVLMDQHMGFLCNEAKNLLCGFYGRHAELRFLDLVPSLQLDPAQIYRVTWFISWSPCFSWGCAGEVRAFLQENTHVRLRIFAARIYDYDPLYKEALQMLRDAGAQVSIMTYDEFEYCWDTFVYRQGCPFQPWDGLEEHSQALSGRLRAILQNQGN

| SMILES | multiple adduction events (in words) [1] | inhibition of UDG (in words) [2] |
| --- | --- | --- |
| CCC1(O)CCCN(C(=O)c2ccc(-c3ccc(F)c(NC(=O)CCl)c3)cc2)C1 (centres unmarked) [Compound 24] | Multiple adduction events are detected | – |
| O=C(O)C1=CC(=C(c2ccc(O)c(C(=O)O)c2)c2ccc(O)c(C(=O)O)c2)C=CC1=O [MN1, aurintricarboxylic acid] | – | inhibits UDG |
